Positions count from the first letter of the chain named. No end group written: not given here. Me2 = α-N-dimethylated N-terminal residue
Experiments:
human NRMT1 [1] = target: T1, human NRMT1 (Homo sapiens, UniProt Q9BV86); test: MALDI-TOF MS-based methylation assay of native and mutant CENP-A; assay type: biochemical; conditions: 5 h incubation, CENP-A (1-9) peptides
T1 sequence (Q9BV86 1-223): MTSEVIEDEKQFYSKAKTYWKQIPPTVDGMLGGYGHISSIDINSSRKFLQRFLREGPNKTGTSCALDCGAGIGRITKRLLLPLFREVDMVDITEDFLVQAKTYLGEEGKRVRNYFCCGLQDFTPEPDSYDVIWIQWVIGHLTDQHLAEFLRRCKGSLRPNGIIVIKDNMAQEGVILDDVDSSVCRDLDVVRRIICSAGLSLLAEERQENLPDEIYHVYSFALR
How it was run: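 Recombinant His-tagged human NRMT1, expressed in E. coli and purified, incubated 5 h with native or mutant CENP-A peptides. Methylated products detected by MALDI-TOF mass spectrometry. Abundance of each methylation state scored semi-quantitatively (full or half abundance levels); products not detected are recorded as ND.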

human NRMT1 [2] = target: T1, human NRMT1; test: Thermofluor shift assay; assay type: binding; conditions: CENP-A (1-9) peptides, 360 μM; 1 mg/mL NRMT1, 180 μM SAH, pH 8.0
human NRMT1 [3] = target: T1, human NRMT1; test: Histone peptide methylation profiling by NRMT1; assay type: biochemical; conditions: nine-residue N-terminal histone peptides; MALDI-TOF MS
How it was run: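 Wild-type human NRMT1, produced recombinantly in E. coli and purified as a His-tagged protein, incubated with native or mutant peptide substrates for 5 h. Methylated products detected by MALDI-TOF MS and scored semi-quantitatively by relative abundance of each methylation state (full or half abundance), with not-detected products recorded as ND.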

human NRMT1 [4] = target: T1, human NRMT1; conditions: ref Okada et al. 2007; Tooley et al. 2010; Bailey et al. 2013; cited from earlier work
human NRMT1 (human) = human NRMT1 (human) (UniProt Q9BV86); test: thermofluor shift assay
human NRMT1 D180N = target: T2, human NRMT1 D180N (human, UniProt Q9BV86 1-223, D180N); test: cell-based or functional assay
T2 sequence: T1 sequence (Q9BV86 1-223) with D180N

human NRMT1 [5] = target: T3, human NRMT1 (human, UniProt Q9BV86 1-223); test: ITC
T3 sequence (looked up): T1 sequence (Q9BV86 1-223)

human NRMT1 [6] = target: T3, human NRMT1; test: thermofluor shift assay

In the case of (G1A)PRRRSRKP, the “methylation capacity / state preference, in words” value (human NRMT1 [1]) is reported as “full state” and the “Tm increase (stabilization) compared with NRMT1-SAH binary complex” value (“Tm increase (stabilization)” below) (human NRMT1 [2]) is reported as 1.5 °C.

For (G1P)PRRRSRKP, the “methylation capacity / state preference, in words” value (human NRMT1 [1]) was “full state” and the “Tm increase (stabilization)” value (human NRMT1 [2]) was 5.5 °C.

For (G1S)PRRRSRKP, the “methylation capacity / state preference, in words” value (human NRMT1 [1]) was “α-N-monomethylation being the major product form” and the “Tm increase (stabilization)” value (human NRMT1 [2]) was 3 °C.

In the case of PPKTSGKAA [DmH2B (fruit fly)], the “methylation by NRMT1, in words” value (human NRMT1 [3]) is reported as “dimethylation”.

In the case of “myosin light chain 3: reported NRMT1 substrate protein”, the “reported NRMT1 substrate, in words” value (human NRMT1 [4]) is listed as “reported NRMT1 substrates”.

With α-N-monomethylated CENP-A peptide the Tm of the NRMT1–CENP-A complex (human NRMT1 (human)) was 49 °C.

With α-N-trimethylated CENP-A peptide the Tm of the NRMT1–CENP-A complex (human NRMT1 (human)) was 50 °C.

B1: CENP-A (1–9) peptide, unmodified (peptide)
peptide: GPRRRSRKP
In the case of B1, the “in vitro methylation assay of CENP-A, drop of activity against wild-type enzyme” value (human NRMT1 D180N) is reported as ~4 fold.

B2: α-N-dimethylated CENP-A (1–9) peptide (peptide)
peptide: Me2-GPRRRSRKP
With B2 the Kd (human NRMT1 [5]) was 390 nM, the dH (human NRMT1 [5]) was -11.8 kcal/mol and the “Tm of the NRMT1–CENP-A complex” value (human NRMT1 [6]) was 52.5 °C.

B3: regulator of chromosome condensation 1 (RCC1): reported NRMT1 substrate protein (protein, UniProt P18754 2-421, looked up)
Regulator of chromosome …: SPKRIAKRRSPPADAIPKSKKVKVSHRSHSTEPGLVLTLGQGDVGQLGLGENVMERKKPALVSIPEDVVQAEAGGMHTVCLSKSGQVYSFGCNDEGALGRDTSVEGSEMVPGKVELQEKVVQVSAGDSHTAALTDDGRVFLWGSFRDNNGVIGLLEPMKKSMVPVQVQLDVPVVKVASGNDHLVMLTADGDLYTLGCGEQGQLGRVPELFANRGGRQGLERLLVPKCVMLKSRGSRGHVRFQDAFCGAYFTFAISHEGHVYGFGLSNYHQLGTPGTESCFIPQNLTSFKNSTKSWVGFSGGQHHTVCMDSEGKAYSLGRAEYGRLGLGEGAEEKSIPTLISRLPAVSSVACGASVGYAVTKDGRVFAWGMGTNYQLGTGQDEDAWSPVEMMGKQLENRVVLSVSSGGQHTVLLVKDKEQS
For B3, the “reported NRMT1 substrate, in words” value (human NRMT1 [4]) is given as “reported NRMT1 substrates”.

B4: retinoblastoma protein: reported NRMT1 substrate protein (protein, UniProt P06400 2-928, looked up)
Retinoblastoma-associated …: PPKTPRKTAATAAAAAAEPPAPPPPPPPEEDPEQDSGPEDLPLVRLEFEETEEPDFTALCQKLKIPDHVRERAWLTWEKVSSVDGVLGGYIQKKKELWGICIFIAAVDLDEMSFTFTELQKNIEISVHKFFNLLKEIDTSTKVDNAMSRLLKKYDVLFALFSKLERTCELIYLTQPSSSISTEINSALVLKVSWITFLLAKGEVLQMEDDLVISFQLMLCVLDYFIKLSPPMLLKEPYKTAVIPINGSPRTPRRGQNRSARIAKQLENDTRIIEVLCKEHECNIDEVKNVYFKNFIPFMNSLGLVTSNGLPEVENLSKRYEEIYLKNKDLDARLFLDHDKTLQTDSIDSFETQRTPRKSNLDEEVNVIPPHTPVRTVMNTIQQLMMILNSASDQPSENLISYFNNCTVNPKESILKRVKDIGYIFKEKFAKAVGQGCVEIGSQRYKLGVRLYYRVMESMLKSEEERLSIQNFSKLLNDNIFHMSLLACALEVVMATYSRSTSQNLDSGTDLSFPWILNVLNLKAFDFYKVIESFIKAEGNLTREMIKHLERCEHRIMESLAWLSDSPLFDLIKQSKDREGPTDHLESACPLNLPLQNNHTAADMYLSPVRSPKKKGSTTRVNSTANAETQATSAFQTQKPLKSTSLSLFYKKVYRLAYLRLNTLCERLLSEHPELEHIIWTLFQHTLQNEYELMRDRHLDQIMMCSMYGICKVKNIDLKFKIIVTAYKDLPHAVQETFKRVLIKEEEYDSIIVFYNSVFMQRLKTNILQYASTRPPTLSPIPHIPRSPYKFPSSPLRIPGGNIYISPLKSPYKISEGLPTPTKMTPRSRILVSIGESFGTSEKFQKINQMVCNSDRVLKRSAEGSNPPKPLKKLRFDIEGSDEADGSKHLPGESKFQQKLAEMTSTRTRMQKQKMNDSMDTSNKEEK
For B4, the “reported NRMT1 substrate, in words” value (human NRMT1 [4]) is given as “reported NRMT1 substrates”.

B5: CENP-B: reported NRMT1 substrate protein (protein, UniProt P07199 2-599, looked up)
Major centromere autoantigen B: GPKRRQLTFREKSRIIQEVEENPDLRKGEIARRFNIPPSTLSTILKNKRAILASERKYGVASTCRKTNKLSPYDKLEGLLIAWFQQIRAAGLPVKGIILKEKALRIAEELGMDDFTASNGWLDRFRRRHGVVSCSGVARARARNAAPRTPAAPASPAAVPSEGSGGSTTGWRAREEQPPSVAEGYASQDVFSATETSLWYDFLPDQAAGLCGGDGRPRQATQRLSVLLCANADGSEKLPPLVAGKSAKPRAGQAGLPCDYTANSKGGVTTQALAKYLKALDTRMAAESRRVLLLAGRLAAQSLDTSGLRHVQLAFFPPGTVHPLERGVVQQVKGHYRQAMLLKAMAALEGQDPSGLQLGLTEALHFVAAAWQAVEPSDIAACFREAGFGGGPNATITTSLKSEGEEEEEEEEEEEEEEGEGEEEEEEGEEEEEEGGEGEELGEEEEVEEEGDVDSDEEEEEDEESSSEGLEAEDWAQGVVEAGGSFGAYGAQEEAQCPTLHFLEGGEDSDSDSEEEDDEEEDDEDEDDDDDEEDGDEVPVPSFGEAMAYFAMVKRYLTSFPIDDRVQSHILHLEHDLVHVTRKNHARQAGVRGLGHQS
In the case of B5, the “reported NRMT1 substrate, in words” value (human NRMT1 [4]) is given as “reported NRMT1 substrates”.

B6: kelch-like protein 31: reported NRMT1 substrate protein (protein, UniProt Q9H511 2-634, looked up)
Kelch-like protein 31: APKKKIVKKNKGDINEMTIIVEDSPLNKLNALNGLLEGGNGLSCISSELTDASYGPNLLEGLSKMRQENFLCDLVIGTKTKSFDVHKSVMASCSEYFYNILKKDPSIQRVDLNDISPLGLATVIAYAYTGKLTLSLYTIGSIISAAVYLQIHTLVKMCSDFLIREMSVENCMYVVNIAETYSLKNAKAAAQKFIRDNFLEFAESDQFMKLTFEQINELLIDDDLQLPSEIVAFQIAMKWLEFDQKRVKYAADLLSNIRFGTISAQDLVNYVQSVPRMMQDADCHRLLVDAMNYHLLPYHQNTLQSRRTRIRGGCRVLVTVGGRPGLTEKSLSRDILYRDPENGWSKLTEMPAKSFNQCVAVMDGFLYVAGGEDQNDARNQAKHAVSNFCRYDPRFNTWIHLASMNQKRTHFSLSVFNGLVYAAGGRNAEGSLASLECYVPSTNQWQPKTPLEVARCCHASAVADGRVLVTGGYIANAYSRSVCAYDPASDSWQELPNLSTPRGWHCAVTLSDRVYVMGGSQLGPRGERVDVLTVECYSPATGQWSYAAPLQVGVSTAGVSALHGRAYLVGGWNEGEKKYKKCIQCFSPELNEWTEDDELPEATVGVSCCTLSMPNNVTRESRASSVSSVPVSI
In the case of B6, the “reported NRMT1 substrate, in words” value (human NRMT1 [4]) is listed as “reported NRMT1 substrates”.

B7: myosin light chain 2: reported NRMT1 substrate protein (protein, UniProt P10916 2-166, looked up)
Myosin regulatory light chain …: APKKAKKRAGGANSNVFSMFEQTQIQEFKEAFTIMDQNRDGFIDKNDLRDTFAALGRVNVKNEEIDEMIKEAPGPINFTVFLTMFGEKLKGADPEETILNAFKVFDPEGKGVLKADYVREMLTTQAERFSKEEVDQMFAAFPPDVTGNLDYKNLVHIITHGEEKD
For B7, the “reported NRMT1 substrate, in words” value (human NRMT1 [4]) is listed as “reported NRMT1 substrates”.

Source: article PMC4691888 (Genes & Development, 2015)
